According to PMC3694426 (Clinical cancer research : an official journal of the …, 2013):
pIC50: −log10 of the molar value. Entries after “also recorded” stand apart in the source; their conditions may differ.

Assays:
[1] = phase I dose escalation: DLTs, MTD and treatment-emergent adverse events; assay type: in vivo, human
[2] = tested on: B837Tx medulloblastoma allograft; conditions: oral administration; cited from earlier work
[3] = tested on: transgenic pancreatic cancer models; conditions: cited from earlier work
[4] = tested on: basal cell carcinoma (BCC); test: antitumor activity in patients with BCC; assay type: in vivo, human
Procedure, shortened: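 Oral test compound, once daily in 28-day cycles, given as an outpatient, preceded by a single dose 7 days before cycle 1. BCC patients were dosed at 130 or 160 mg. Evaluable meant more than one dose plus a post-baseline clinical or RECIST 1.0 assessment. Treatment continued until progression, unacceptable adverse events or withdrawal.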

Gli-1 mRNA = test: pharmacodynamics: Gli-1 expression in skin and tumor biopsies; assay type: in vivo, human
Procedure, shortened: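 Normal skin was biopsied before treatment and 3 weeks into cycle 1 of once-daily oral dosing. RNA was extracted and Gli-1 mRNA measured by RT-PCR. In the biopsy cohort, accessible tumours were sampled at the same time points (baseline cycle 1 day −7; cycle 1 day 22). Gli-1 IHC scored stromal versus epithelial nuclear staining.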

Smo receptor = conditions: read-out: IC50, binding to the Smo receptor; stated in introduction; cited from earlier work
[5] = 28 evaluable vismodegib-naïve BCC patients

CC1=C2C[C@H]3[C@@H](CC[C@@H]4C[C@H](NS(C)(=O)=O)CC[C@@]43C)[C@@H]2CC[C@@]2(C1)O[C@@H]1C[C@H](C)CN[C@H]1[C@H]2C [IPI-926]
patients discontinued from the study due to toxicity ([1]; 6 of 94 patients): 6% | ≥grade 2 toxicities ([1]; 20, 30, 40, 60 and 90 mg, 1-patient cohorts): no ≥grade 2 toxicities were documented | deaths while on study ([1]; 94 patients): No patients died while on study | ALT elevation (lab), treatment-emergent adverse event ([1]; <130 mg (n = 5), Grade 1–2): 1 (20) n (%) | AST elevation (lab), treatment-emergent adverse event ([1]; <130 mg (n = 5), Grade 1–2): 1 (20) n (%) | Alopecia, treatment-emergent adverse event ([1]; <130 mg (n = 5), Grade 1–2): 1 (20) n (%) | Decreased appetite, treatment-emergent adverse event ([1]; <130 mg (n = 5), Grade 1–2): 0 (0) n (%) | Diarrhea, treatment-emergent adverse event ([1]; <130 mg (n = 5), Grade 1–2): 0 (0) n (%) | Dysgeusia, treatment-emergent adverse event ([1]; <130 mg (n = 5), Grade 1–2): 1 (20) n (%) | Fatigue, treatment-emergent adverse event ([1]; <130 mg (n = 5), Grade 1–2): 2 (40) n (%) | Hemoglobin (lab), treatment-emergent adverse event ([1]; <130 mg (n = 5), Grade 1–2): 3 (60) n (%) | Muscle spasms, treatment-emergent adverse event ([1]; <130 mg (n = 5), Grade 1–2): 2 (40) n (%) | Nausea, treatment-emergent adverse event ([1]; <130 mg (n = 5), Grade 1–2): 1 (20) n (%) | Thrombocytopenia (lab), treatment-emergent adverse event ([1]; <130 mg (n = 5), Grade 1–2): 0 (0) n (%) | Vomiting, treatment-emergent adverse event ([1]; <130 mg (n = 5), Grade 1–2): 0 (0) n (%) | ALT elevation (lab), treatment-emergent adverse event ([1]; <130 mg (n = 5), Grade ≥3): 0 (0) n (%) | AST elevation (lab), treatment-emergent adverse event ([1]; <130 mg (n = 5), Grade ≥3): 0 (0) n (%) | Alopecia, treatment-emergent adverse event ([1]; <130 mg (n = 5), Grade ≥3): 0 (0) n (%) | Decreased appetite, treatment-emergent adverse event ([1]; <130 mg (n = 5), Grade ≥3): 0 (0) n (%) | Diarrhea, treatment-emergent adverse event ([1]; <130 mg (n = 5), Grade ≥3): 0 (0) n (%) | Dysgeusia, treatment-emergent adverse event ([1]; <130 mg (n = 5), Grade ≥3): 0 (0) n (%) | Fatigue, treatment-emergent adverse event ([1]; <130 mg (n = 5), Grade ≥3): 0 (0) n (%) | Hemoglobin (lab), treatment-emergent adverse event ([1]; <130 mg (n = 5), Grade ≥3): 0 (0) n (%) | Muscle spasms, treatment-emergent adverse event ([1]; <130 mg (n = 5), Grade ≥3): 0 (0) n (%) | Nausea, treatment-emergent adverse event ([1]; <130 mg (n = 5), Grade ≥3): 0 (0) n (%) | Thrombocytopenia (lab), treatment-emergent adverse event ([1]; <130 mg (n = 5), Grade ≥3): 0 (0) n (%) | Vomiting, treatment-emergent adverse event ([1]; <130 mg (n = 5), Grade ≥3): 0 (0) n (%) | ALT elevation (lab), treatment-emergent adverse event ([1]; >160 mg (n = 15), Grade 1–2): 11 (73) n (%) | AST elevation (lab), treatment-emergent adverse event ([1]; >160 mg (n = 15), Grade 1–2): 12 (80) n (%) | Alopecia, treatment-emergent adverse event ([1]; >160 mg (n = 15), Grade 1–2): 2 (13) n (%) | Decreased appetite, treatment-emergent adverse event ([1]; >160 mg (n = 15), Grade 1–2): 4 (27) n (%) | Diarrhea, treatment-emergent adverse event ([1]; >160 mg (n = 15), Grade 1–2): 2 (13) n (%) | Dysgeusia, treatment-emergent adverse event ([1]; >160 mg (n = 15), Grade 1–2): 1 (7) n (%) | Fatigue, treatment-emergent adverse event ([1]; >160 mg (n = 15), Grade 1–2): 6 (40) n (%) | Hemoglobin (lab), treatment-emergent adverse event ([1]; >160 mg (n = 15), Grade 1–2): 12 (80) n (%) | Muscle spasms, treatment-emergent adverse event ([1]; >160 mg (n = 15), Grade 1–2): 4 (27) n (%) | Nausea, treatment-emergent adverse event ([1]; >160 mg (n = 15), Grade 1–2): 7 (47) n (%) | Thrombocytopenia (lab), treatment-emergent adverse event ([1]; >160 mg (n = 15), Grade 1–2): 1 (7) n (%) | Vomiting, treatment-emergent adverse event ([1]; >160 mg (n = 15), Grade 1–2): 5 (33) n (%) | ALT elevation (lab), treatment-emergent adverse event ([1]; >160 mg (n = 15), Grade ≥3): 4 (27) n (%) | AST elevation (lab), treatment-emergent adverse event ([1]; >160 mg (n = 15), Grade ≥3): 3 (20) n (%) | Alopecia, treatment-emergent adverse event ([1]; >160 mg (n = 15), Grade ≥3): 0 (0) n (%) | Decreased appetite, treatment-emergent adverse event ([1]; >160 mg (n = 15), Grade ≥3): 1 (7) n (%) | Diarrhea, treatment-emergent adverse event ([1]; >160 mg (n = 15), Grade ≥3): 0 (0) n (%) | Dysgeusia, treatment-emergent adverse event ([1]; >160 mg (n = 15), Grade ≥3): 0 (0) n (%) | Fatigue, treatment-emergent adverse event ([1]; >160 mg (n = 15), Grade ≥3): 2 (13) n (%) | Hemoglobin (lab), treatment-emergent adverse event ([1]; >160 mg (n = 15), Grade ≥3): 1 (7) n (%) | Muscle spasms, treatment-emergent adverse event ([1]; >160 mg (n = 15), Grade ≥3): 0 (0) n (%) | Nausea, treatment-emergent adverse event ([1]; >160 mg (n = 15), Grade ≥3): 0 (0) n (%) | Thrombocytopenia (lab), treatment-emergent adverse event ([1]; >160 mg (n = 15), Grade ≥3): 0 (0) n (%) | Vomiting, treatment-emergent adverse event ([1]; >160 mg (n = 15), Grade ≥3): 0 (0) n (%) | recommended phase II / single-agent dose ([1]; QD, 28-day cycles): 160 mg | dose levels well tolerated ([1]; administered QD): up to 160 mg | hematologic toxicity ([1]; all dose levels): not associated with hematologic toxicity; also recorded: No significant hematologic toxicities | patients reporting alopecia ([1]; at the MTD): 22% | patients reporting muscle spasms ([1]; at the MTD): 33% | inhibition of HhP activity (downregulation of Gli1 mRNA) [2]: dose-dependent inhibition of HhP activity | survival of mice bearing orthotopically implanted tumors [2]: significant prolongation of survival | intratumoral concentration of gemcitabine [3]: enhanced intratumoral concentration of gemcitabine | complete response (CR) [4, 5]: 2 patients | partial response (PR) [4, 5]: 6 patients | patients with objective response [4, 5]: Eight | patients showing a response ([4]; HhP inhibitor-naïve evaluable BCC patients, doses ≥130 mg): 8 of 28 | difference in efficacy between the 130- and 160-mg dose levels ([4]; full BCC cohort (N = 39)): no apparent difference in efficacy | objective responses ([4]; nine BCC patients previously treated with vismodegib): no objective responses | patients with a decrease in Gli-1 transcript level in normal skin biopsies (Gli-1 mRNA; 48 of 65 patients, after 21 days of treatment): 74% | Gli-1 transcript reduction in stroma (LCM quantitative RT-PCR) (Gli-1 mRNA; rectal adenocarcinoma patient biopsy, cycle 1, day 22 vs baseline): about 7 fold | Gli-1 stromal staining (IHC) (Gli-1 mRNA; rectal adenocarcinoma posttreatment biopsy, cycle 1, day 22): reduced Gli-1 stromal staining | pIC50 (Smo receptor): 8.85
